From ChEMBL document CHEMBL4513216, “Probing the Open Global Health Chemical Diversity Library for Multistage-Active Starting Points for Next-Generation Antimalarials” (ACS Infect Dis, 2020)

assay: Toxicity liver stage against HepG2, at 10uM; format: cell-based; parameters: test concentration 10 uM, cell line HepG2-A16-CD81EGFP; conditions: human, HepG2-A16-CD81EGFP cells; read-out: INHIBITION
In short: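 Uninfected HepG2-A16-CD81EGFP cells, 3 × 10^3 per well, 1536-well, plated on prespotted compound at 10 μM final, parasite-free screening media added to match infected plates; puromycin 10 μM positive, DMSO 0.5% negative; run in parallel with 48 h PbLuc assay at 37 °C, 5% CO2; viability by CellTiter-Glo luminescence, normalized to controls.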

**Q.** For `CN(CC(=O)N1CCCC1)C(=O)c1ccccc1Nc1ccccc1`, which cytotoxicity at 10 µM is on record?
**A.** The cytotoxicity at 10 µM was 11.3%.

**Q.** With `CC[C@H]1CN2CC[C@H]1C[C@@H]2CNC(=O)Nc1cccc(C(F)(F)F)c1` as the molecule, how does the cytotoxicity at 10 µM read?
**A.** The cytotoxicity at 10 µM was 0.676%.

**Q.** Which cytotoxicity at 10 µM does the source give for `CO[C@@H]1CN(c2ccccc2)S(=O)(=O)[C@@]12CCN(C(C)=O)C2` here?
**A.** Its cytotoxicity at 10 µM is 6.07%.

**Q.** With `O=C(Cc1csc(-c2cccc(Cl)c2)n1)NCc1cccc(C(=O)O)c1` as the molecule, how does the cytotoxicity at 10 µM read?
**A.** The cytotoxicity at 10 µM was -0.0616%.

**Q.** With `Cc1nn(C2CCS(=O)(=O)C2)c(O)c1Cc1ccccc1Cl` (stereo not drawn) as the molecule, how does the cytotoxicity at 10 µM read?
**A.** Its cytotoxicity at 10 µM is -45.7%.

**Q.** For `CCCNC(=O)c1ccc2c(OC)n(C)nc2c1`, which cytotoxicity at 10 µM is on record?
**A.** The cytotoxicity at 10 µM was 1.56%.

**Q.** For `Cc1nn(C)c(C)c1S(=O)(=O)NCC(C)(O)c1ccc2c(c1)OCO2` (stereo not drawn), which cytotoxicity at 10 µM is on record?
**A.** Its cytotoxicity at 10 µM is 1.77%.

**Q.** With `O=C(c1ccc[nH]1)N1CC2(CCN(c3nccs3)C2)C1` as the molecule, how does the cytotoxicity at 10 µM read?
**A.** The cytotoxicity at 10 µM was 5.68%.

**Q.** For `CC1c2ncc(Cn3cncn3)n2CCN1C(=O)Cc1cccs1` (stereo not drawn), which cytotoxicity at 10 µM is on record?
**A.** Its cytotoxicity at 10 µM is 7.89%.

**Q.** For `O=C1NC(c2ccccc2)=N[C@@]12CC[C@@H]1CN(Cc3ccncc3)C[C@@H]12`, which cytotoxicity at 10 µM is on record?
**A.** Its cytotoxicity at 10 µM is 11.9%.

**Q.** With `Cc1noc(C)c1CN1CC[C@H]2OCC[C@@H](C(=O)N3CCCO3)[C@@H]2C1` as the molecule, how does the cytotoxicity at 10 µM read?
**A.** The cytotoxicity at 10 µM was -8.25%.

**Q.** With `Cc1c(Br)cnn1CC(=O)Nc1ccon1` as the molecule, how does the cytotoxicity at 10 µM read?
**A.** The cytotoxicity at 10 µM was 10.8%.

**Q.** With `Cc1ccccc1NCc1nc2n(n1)CCCCC2` as the molecule, how does the cytotoxicity at 10 µM read?
**A.** Its cytotoxicity at 10 µM is 4.7%.

**Q.** Which cytotoxicity at 10 µM does the source give for `Cc1cc2nc(SCC(=O)N3CCCC3)n(Cc3ccco3)c(O)c-2n1` here?
**A.** The cytotoxicity at 10 µM was 7.19%.

**Q.** With `O=C1CCC(=O)c2oc3ccc(Cl)cc3c2N1` as the molecule, how does the cytotoxicity at 10 µM read?
**A.** Its cytotoxicity at 10 µM is 7.58%.

**Q.** With `CCCNc1cc(C(=O)N2CCOCC2)nc(C)n1` as the molecule, how does the cytotoxicity at 10 µM read?
**A.** Its cytotoxicity at 10 µM is 10.8%.

**Q.** For `CN(C)Cc1cnn(-c2ccccc2C(=O)NCCC2CCCN2C)c1` (stereo not drawn), which cytotoxicity at 10 µM is on record?
**A.** Its cytotoxicity at 10 µM is 8.18%.

**Q.** For `CO[C@@H]1CC[C@@H](NC(=O)c2ccc(OCCN3CCCC3)cc2)[C@H]1O`, which cytotoxicity at 10 µM is on record?
**A.** Its cytotoxicity at 10 µM is -3.83%.

**Q.** With `CCN(CC1CCOC1)C(=O)NCc1nnc2n1CCCCC2` (stereo not drawn) as the molecule, how does the cytotoxicity at 10 µM read?
**A.** Its cytotoxicity at 10 µM is -0.43%.

**Q.** With `Clc1ccc(N2CCC(OCC3CCCCO3)CC2)nc1` (stereo not drawn) as the molecule, how does the cytotoxicity at 10 µM read?
**A.** The cytotoxicity at 10 µM was -1.8%.

**Q.** With `CCOc1ccc(C(=O)NC2CCN(c3ncccn3)CC2)cc1C` as the molecule, how does the cytotoxicity at 10 µM read?
**A.** Its cytotoxicity at 10 µM is -10.1%.

**Q.** For `CC(C(=O)NCc1ccc(F)cc1)N(C)CCN1CCOCC1` (stereo not drawn), which cytotoxicity at 10 µM is on record?
**A.** Its cytotoxicity at 10 µM is 0.247%.

**Q.** For `Cc1nc(C)c(C(=O)N2CCCc3c(F)ccc(F)c32)o1`, which cytotoxicity at 10 µM is on record?
**A.** Its cytotoxicity at 10 µM is 7.19%.

**Q.** With `Cc1cc(C)nc(N2CCc3ccc(OC(F)F)cc3C2)n1` as the molecule, how does the cytotoxicity at 10 µM read?
**A.** Its cytotoxicity at 10 µM is 2.68%.

**Q.** Which cytotoxicity at 10 µM does the source give for `Cc1csc(C2CCCCN2C(=O)c2cnn3ccc(C)nc23)n1` (stereo not drawn) here?
**A.** Its cytotoxicity at 10 µM is -5.85%.

**Q.** Which cytotoxicity at 10 µM does the source give for `CCc1noc(C)c1C(=O)NCc1ccccn1` here?
**A.** The cytotoxicity at 10 µM was -1%.

**Q.** Which cytotoxicity at 10 µM does the source give for `CC(=O)Nc1cccc(CN2CCCC2C(=O)Nc2nccs2)c1` (stereo not drawn) here?
**A.** Its cytotoxicity at 10 µM is 6.12%.

**Q.** For `CC(C)(C)CC(=O)Nc1ncn(CC(=O)NCc2ccccc2)n1`, which cytotoxicity at 10 µM is on record?
**A.** Its cytotoxicity at 10 µM is -3.38%.

**Q.** With `Cc1cccc(NC(=O)NCC2(N3CCOCC3)CCSC2)c1` (stereo not drawn) as the molecule, how does the cytotoxicity at 10 µM read?
**A.** Its cytotoxicity at 10 µM is 5.02%.

**Q.** With `Cc1cnn(CC2CCCN2CC(=O)N(C)Cc2ccsc2)c1` (stereo not drawn) as the molecule, how does the cytotoxicity at 10 µM read?
**A.** The cytotoxicity at 10 µM was 3.82%.

**Q.** With `O=C1NCCCCC1Sc1nnc(N2CCCC2)n1C1CC1` (stereo not drawn) as the molecule, how does the cytotoxicity at 10 µM read?
**A.** The cytotoxicity at 10 µM was 1.4%.

**Q.** With `COCCN(Cc1ccc(F)cc1Cl)C(=O)c1cc[n+]([O-])cc1` as the molecule, how does the cytotoxicity at 10 µM read?
**A.** The cytotoxicity at 10 µM was 4.75%.

**Q.** For `Cc1n[nH]c(C2CN(CC(=O)NCCc3ccc(F)cc3)CCO2)n1` (stereo not drawn), which cytotoxicity at 10 µM is on record?
**A.** The cytotoxicity at 10 µM was -8.13%.

**Q.** With `Cc1cc(NC(=O)COC(=O)c2ccc(F)cc2Br)n(C)n1` as the molecule, how does the cytotoxicity at 10 µM read?
**A.** The cytotoxicity at 10 µM was 6.03%.

**Q.** Which cytotoxicity at 10 µM does the source give for `CC(NS(C)(=O)=O)c1nc(-c2ccc(Br)cc2)no1` (stereo not drawn) here?
**A.** Its cytotoxicity at 10 µM is 4.29%.

**Q.** Which cytotoxicity at 10 µM does the source give for `Fc1ccc2c(C3=CCN(Cc4nnc(C5CCC5)o4)CC3)c[nH]c2c1` here?
**A.** Its cytotoxicity at 10 µM is -0.302%.

**Q.** Which cytotoxicity at 10 µM does the source give for `COc1ccccc1OCCC(=O)NC1CCc2nc(C)cn2C1` (stereo not drawn) here?
**A.** Its cytotoxicity at 10 µM is -7.05%.

**Q.** With `CCN(CC)C(=O)CNC(=O)c1ccc(-c2ccsc2)nc1C` as the molecule, how does the cytotoxicity at 10 µM read?
**A.** The cytotoxicity at 10 µM was 22.9%.

**Q.** For `CC(C)n1cc(CN2CCCN(C(=O)c3cccn3C)CC2)cn1`, which cytotoxicity at 10 µM is on record?
**A.** Its cytotoxicity at 10 µM is 1.51%.

**Q.** With `CCOC(C)c1noc(CN2CCN(Cc3cccnc3)CC2)n1` (stereo not drawn) as the molecule, how does the cytotoxicity at 10 µM read?
**A.** Its cytotoxicity at 10 µM is -4.55%.

**Q.** With `Cc1cc(S(=O)(=O)N(C)CC(N)=O)ccc1Br` as the molecule, how does the cytotoxicity at 10 µM read?
**A.** Its cytotoxicity at 10 µM is 15%.

**Q.** For `Cn1cc(CNCC2(O)CCCCC2)c(-c2cccnc2)n1`, which cytotoxicity at 10 µM is on record?
**A.** Its cytotoxicity at 10 µM is 14.9%.

**Q.** With `CC(C)(C)S(=O)(=O)c1ccc(N2CCC(n3ccnc3)CC2)cn1` as the molecule, how does the cytotoxicity at 10 µM read?
**A.** The cytotoxicity at 10 µM was -6.62%.

**Q.** Which cytotoxicity at 10 µM does the source give for `CN(C)C(CNCc1nc(-c2ccsc2)no1)c1cccc(F)c1` (stereo not drawn) here?
**A.** Its cytotoxicity at 10 µM is 12.9%.

**Q.** Which cytotoxicity at 10 µM does the source give for `COc1cc(-c2noc(C(CC(C)C)N3CCCCC3=O)n2)ccn1` (stereo not drawn) here?
**A.** Its cytotoxicity at 10 µM is -60.8%.

**Q.** Which cytotoxicity at 10 µM does the source give for `Cc1ccn(-c2ccc(NCc3cccnc3N3CCCCC3)nn2)n1` here?
**A.** Its cytotoxicity at 10 µM is 3.09%.

**Q.** For `CS(=O)(=O)N1CCOCC12CCN(Cc1ccoc1)CC2`, which cytotoxicity at 10 µM is on record?
**A.** The cytotoxicity at 10 µM was 7.81%.

**Q.** For `CC(C)N(C)Cc1cc(=O)n2c(n1)CN(C(=O)c1ccnnc1)CCC2`, which cytotoxicity at 10 µM is on record?
**A.** Its cytotoxicity at 10 µM is 2.95%.

**Q.** With `c1cc(COC[C@@]23CCC[C@@H]2CN(C2CCOCC2)C3)ccn1` as the molecule, how does the cytotoxicity at 10 µM read?
**A.** Its cytotoxicity at 10 µM is 8.44%.

**Q.** With `COc1ccc(CNC(=O)c2nc3c(s2)CCN(C(C)=O)CC3)cc1` as the molecule, how does the cytotoxicity at 10 µM read?
**A.** Its cytotoxicity at 10 µM is -76.6%.

**Q.** With `O=C(c1ncccn1)N1CCC[C@]2(C[C@@H](OCC3CC3)CO2)C1` as the molecule, how does the cytotoxicity at 10 µM read?
**A.** The cytotoxicity at 10 µM was -89.7%.

**Q.** With `CS(=O)(=O)N[C@@H]1CN(C(=O)c2ccccn2)C[C@@H]2CCCO[C@@H]21` as the molecule, how does the cytotoxicity at 10 µM read?
**A.** The cytotoxicity at 10 µM was -74.8%.

**Q.** With `Cn1cccc1C(=O)N1Cc2c(CN3CCCCC3)nn(C)c2C1` as the molecule, how does the cytotoxicity at 10 µM read?
**A.** The cytotoxicity at 10 µM was 1.25%.
